SMILES strings stand for the structures.

One assay deals with Hep 3B2. Nature of the assay: Cytotoxicity against human Hep3B cells assessed as cell viability measured after 48 hrs by MTT assay.
Another assay relates to L929. Nature of the assay: Cytotoxicity against mouse L929 cells assessed as cell viability measured after 48 hrs by MTT assay. The note with it: L929, 48 h. For orientation: Formazan colour is commonly taken as a measure of viable cells.
A further assay relates to A549. In words: Cytotoxicity against human A549 cells assessed as cell viability measured after 48 hrs by MTT assay. To be noted: A549, 48 h.
The target of the next assay is Carbonic anhydrase 12 (Homo sapiens, UniProt O43570). In words: Inhibition of human CA12 assessed as inhibition constant. Summed up: (§1)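 Esterase activity of the hCA isoform was followed spectrophotometrically by Verpoorte's method, as the rise in absorbance at 348 nm with p-nitrophenyl acetate as substrate. Increasing inhibitor concentrations were incubated with the substrate, from 1 mg mL−1 DMSO stocks, to derive KI. Results are means of triplicate assays ± SEM.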
Sequence of Carbonic anhydrase 12 (O43570 whole entry, canonical isoform): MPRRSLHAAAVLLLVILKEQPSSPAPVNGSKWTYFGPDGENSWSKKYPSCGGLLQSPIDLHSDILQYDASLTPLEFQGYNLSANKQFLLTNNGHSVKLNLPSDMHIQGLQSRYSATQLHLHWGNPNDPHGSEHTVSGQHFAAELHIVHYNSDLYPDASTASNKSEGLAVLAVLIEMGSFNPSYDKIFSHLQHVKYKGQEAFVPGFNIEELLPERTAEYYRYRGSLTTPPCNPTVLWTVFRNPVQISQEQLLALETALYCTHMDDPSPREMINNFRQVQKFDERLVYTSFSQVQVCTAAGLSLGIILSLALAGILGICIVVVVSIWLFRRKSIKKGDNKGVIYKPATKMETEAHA

The next assay addresses Carbonic anhydrase 9 (Homo sapiens, UniProt Q16790). In words: Inhibition of human CA9 assessed as inhibition constant. The essentials:
as §1

Usually IC50 stands for the concentration that inhibits the measured activity by half. Consider `O=c1[nH]cc(F)c(=O)[nH]1` [FLUOROURACIL], for which the IC50 in the assay with Hep 3B2 came out at 60.6 µM; with L929, 14 µM; in the assay with A549, 100 µM.

As a reminder, the Ki is the dissociation constant of the complex between target and ligand, obtained from inhibition or displacement. As to `CCCCCCCO/N=C(/C)c1nnn(-c2ccc(S(N)(=O)=O)cc2)c1C`, the inhibition constant Ki at Carbonic anhydrase 12 was found to be 0.117 µM; at Carbonic anhydrase 9, 0.196 µM.

The record behind these values is ChEMBL document CHEMBL6134774, “Novel benzenesulfonamides containing a dual triazole moiety with selective carbonic anhydrase inhibition and anticancer activity” (RSC Med Chem, 2025).
